NR2E3 ag-1: activates human NR2E3 receptor; Q9Y5X4; CHO-S Gal4-NCOR/VP16-NR2E3 two-hybrid, luciferase; inhibition of corepressor binding, % at 3.98 µM; 360,000 compounds, 0.35% hits; AID 602229;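 active = inhibition above the mean of all tested compounds plus 3 SD, cut at about 70% in these data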;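 note: 0% = DMSO with NR2E3 transfected cells and 100% = cells lacking NR2E3 construct; higher means lower luciferase signal from less NR2E3 corepressor binding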
Target sequence (Q9Y5X4 whole entry, looked up, the tested form may be a part): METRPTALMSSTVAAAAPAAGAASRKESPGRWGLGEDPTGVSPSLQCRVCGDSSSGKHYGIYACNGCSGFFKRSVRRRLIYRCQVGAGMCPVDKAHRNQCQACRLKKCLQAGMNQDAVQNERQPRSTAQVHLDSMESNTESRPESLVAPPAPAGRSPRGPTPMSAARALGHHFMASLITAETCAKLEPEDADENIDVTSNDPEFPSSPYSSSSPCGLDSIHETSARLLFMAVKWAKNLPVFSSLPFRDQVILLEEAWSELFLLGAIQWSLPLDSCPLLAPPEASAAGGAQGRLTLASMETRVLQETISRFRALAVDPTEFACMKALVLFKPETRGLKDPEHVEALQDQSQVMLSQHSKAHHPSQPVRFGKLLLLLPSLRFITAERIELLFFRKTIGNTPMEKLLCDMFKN
PP5 primary: blocks human protein phosphatase 5 activity. AID 1987. inhibition, % at 6.7 µM. purified PP5c, OMFP substrate fluorescence. 320,000 compounds, 0.18% hits. P53041;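 active = inhibition above the campaign's mean inhibition across all tested compounds plus 3 SD, cut at about 9.5% in these data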;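 note: 0% = DMSO only and 100% = 100 µM cantharidin control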
NR2E3 ag-2: NR2E3 (human) agonism; Q9Y5X4; GST-NR2E3/biotin-RetCOR TR-FRET, 1536-well; inhibition of corepressor binding, % at 4.78 µM; 320,000 compounds, 0.12% hits; AID 2300;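 active = percent inhibition above the cutoff of mean plus 3 SD of all tested compounds, set per screening campaign, cut at about 20% in these data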;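 note: 0% = DMSO wells and 100% = biotin wells as full block of FRET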
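Format: 1536-well format; test system: GST-NR2E3 and biotin-RetCOR proteins; read-out basis: percent inhibition of TR-FRET ratio; timing: 5 h incubation at 4 °C; detection: time-resolved FRET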
PP1 inh: blocks human PP1-alpha phosphatase, a PP5 counter-screen; P62136; purified PP1alpha, OMFP fluorescence; inhibition, % at 6.7 µM; 320,000 compounds, 0.9% hits;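 active = inhibition above the mean inhibition of all tested compounds plus 3 SD, computed separately for each screening campaign, cut at about 15% in these data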
PP1 confirm: confirmation of human PP1 phosphatase inhibitors | inhibition, % at 6.7 µM | purified PP1alpha, OMFP substrate fluorescence | AID 2358 | 1,900 compounds, 52% hits | shares compounds with PP1 inh;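 active = mean PP1 inhibition above a set limit taken from the earlier primary screen, cut at about 15% in these data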
PP5 counter: inhibits human PP5 phosphatase in PP1 counter-screen; purified PP5c, OMFP fluorescence; 1,900 compounds, 4% hits; inhibition, % at 6.7 µM; shares compounds with PP1 inh;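 active = mean PP5 inhibition over triplicate wells above about 9.5% taken from the earlier PP1 screen, limit read from the data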
The depositor's hits bear a star. A selection: hits, their analogues and other compounds. The true share with any hit is near 1.3%.

What do the screens show for `c1cc2c3c(cccc3c1)NC1(CCC3(CC1)Nc1cccc4cccc(c14)N3)N2`?
NR2E3 ag-1: -28; PP5 primary: 6; NR2E3 ag-2: -2; PP1 inh: 6

How did O=C1NCN(c2ccccc2)C12CCN(CCCC(c1ccc(F)cc1)c1ccc(F)cc1)CC2 do in these assays?
NR2E3 ag-1: 23; PP5 primary: 4; NR2E3 ag-2: 0; PP1 inh: 19*; PP1 confirm: -9; PP5 counter: 5

How did N=C1/C(=C\c2coc3ccccc3c2=O)C(=O)N=C2SC(c3ccncc3)=NN12 do in these assays?
NR2E3 ag-1: -17; PP5 primary: -3; NR2E3 ag-2: 6; PP1 inh: 34*; PP1 confirm: 39*; PP5 counter: -8

How did COc1ccc([C@H]2N[C@]3(CCCN(Cc4ccccc4)C3=O)[C@H]3C(=O)N(C)C(=O)[C@@H]23)cc1 do in these assays?
NR2E3 ag-1: 4

How did O=C1CCN(Cc2ccccc2)C(=S)N1 do in these assays?
NR2E3 ag-1: -17

How did CSc1ccc(C2C(C(=O)c3ccco3)=C(O)C(=O)N2c2nnc(SC)s2)cc1 (centres undefined) do in these assays?
NR2E3 ag-1: -33; PP5 primary: -1; NR2E3 ag-2: 9; PP1 inh: 20*; PP1 confirm: 16*; PP5 counter: -5

Results for Cc1ccc(NS(=O)(=O)c2ccc(-n3cccn3)cc2)cc1Cl ?
NR2E3 ag-1: 4

What do the screens show for `CC(=O)Nc1ccc(C(=O)Nc2cccc(S(=O)(=O)N(C)c3ccccc3)c2)cc1`?
NR2E3 ag-1: 3; PP5 primary: 3; NR2E3 ag-2: 3; PP1 inh: -1

What do the screens show for `CCOc1ccc(S(=O)(=O)N2CCC(C(=O)NC3CC3)CC2)cc1Cl`?
NR2E3 ag-1: -4; PP5 primary: 1; NR2E3 ag-2: -2; PP1 inh: 0

Results for O=C(O)CCCN1C(=O)/C(=C\c2ccccc2OCc2ccccc2)SC1=S ?
NR2E3 ag-1: 1; PP5 primary: 4; NR2E3 ag-2: 4; PP1 inh: 19*; PP1 confirm: 13; PP5 counter: -2

Results for COC(=O)c1sc(N2C(=O)C(O)=C(C(=O)c3ccc(C)o3)C2c2ccc(OC)c(OC)c2)nc1C (centres undefined) ?
NR2E3 ag-1: -20

What do the screens show for `O=C(CCCSc1ccccc1)Nc1nc(-c2ccccn2)cs1`?
NR2E3 ag-1: -15; PP5 primary: 5; NR2E3 ag-2: 2; PP1 inh: 41*; PP1 confirm: 39*; PP5 counter: -2

Results for CCCCCCCCCC[N+](C)(C)CC/C=C1/c2ccccc2Sc2ccc(Cl)cc21 ?
NR2E3 ag-1: 7; PP5 primary: 8; NR2E3 ag-2: -1; PP1 inh: 41*; PP1 confirm: 11; PP5 counter: 6

Results for COc1ccccc1N1Cc2ccccc2C1 ?
NR2E3 ag-1: -27; PP5 primary: 3; NR2E3 ag-2: 0; PP1 inh: 18*; PP1 confirm: 24*; PP5 counter: 2

Results for O=c1cc(-c2ccccc2)cc(-c2ccccc2)n1CCCO ?
NR2E3 ag-1: 21; PP5 primary: -10; NR2E3 ag-2: 2; PP1 inh: 19*; PP1 confirm: -4; PP5 counter: -7

How did O=[N+]([O-])c1ccc2c(c1)ncn2-c1ccccc1 do in these assays?
NR2E3 ag-1: -4; PP5 primary: 2; NR2E3 ag-2: -1; PP1 inh: 2

What do the screens show for `CN(Cc1c(C(=O)N/N=C/c2c(F)cccc2Cl)nnn1-c1nonc1N)C1CCCCC1`?
NR2E3 ag-1: 6

What do the screens show for `CC1(C)Cc2c(C#N)c(N3CCN(C(=O)c4ccco4)CC3)nc(-c3ccco3)c2CS1`?
NR2E3 ag-1: -39; PP5 primary: 6; NR2E3 ag-2: 5; PP1 inh: 19*; PP1 confirm: 3; PP5 counter: -3

What do the screens show for `COc1ccc(NC(=O)NCCCCc2ccccc2)c(OC)c1`?
NR2E3 ag-1: 22; PP5 primary: 3; NR2E3 ag-2: -3; PP1 inh: -1

What do the screens show for `CCN(CC)C(=O)/C(=C/c1cn(S(=O)(=O)N(C)C)c2ccccc12)NC(=O)c1ccc(OC)cc1`?
NR2E3 ag-1: -5; PP5 primary: 0; NR2E3 ag-2: 1; PP1 inh: 27*; PP1 confirm: 23*; PP5 counter: -2

How did Cc1ccc(O)c(N=Nc2nccs2)c1 do in these assays?
NR2E3 ag-1: -15; PP5 primary: 3; NR2E3 ag-2: -6; PP1 inh: 5

How did CC[C@@]1(C(=O)OC)N[C@H](CN(C)S(=O)(=O)c2ccc(-c3ccccc3)cc2)[C@@H]2C(=O)N(Cc3ccccc3)C(=O)[C@@H]21 do in these assays?
NR2E3 ag-1: 4

How did COc1ccc(S(=O)(=O)N2CCCC2CNC(=O)C(=O)NCc2ccccc2Cl)cc1 (centres undefined) do in these assays?
NR2E3 ag-1: 1; PP5 primary: 1; NR2E3 ag-2: -2; PP1 inh: -2

What do the screens show for `COc1ccc(CN2CCC[C@]3(N[C@H](c4ccc(OC)cc4)[C@@H]4C(=O)N(C)C(=O)[C@@H]43)C2=O)cc1`?
NR2E3 ag-1: 5

Results for COC(=O)c1ccc(C2/C(=C(\O)c3ccc4c(c3)OCCO4)C(=O)C(=O)N2c2nnc(C)s2)cc1 (centres undefined) ?
NR2E3 ag-1: -138; PP5 primary: -2; NR2E3 ag-2: 7; PP1 inh: -1

How did COc1cccc(C2Nc3c(F)cc(Br)cc3C3C=CCC32)c1OC (centres undefined) do in these assays?
NR2E3 ag-1: -14; PP5 primary: -1; NR2E3 ag-2: 0; PP1 inh: -3

What do the screens show for `C=CC[C@]12C=C(OC)C(=O)C=C1O[C@@H](c1ccc3c(c1)OCO3)[C@H]2C`?
NR2E3 ag-1: -9; PP5 primary: 0; NR2E3 ag-2: 0; PP1 inh: -4

How did Cc1nn(CC(=O)Nc2ccc(C(=O)N3CCCCC3)cc2)c(=O)c2ccccc12 do in these assays?
NR2E3 ag-1: 5; PP5 primary: 5; NR2E3 ag-2: 0; PP1 inh: 23*; PP1 confirm: -2; PP5 counter: 0

How did Cc1ccc(NC(=O)CSc2nc(O)cc(=O)n2-c2ccc(C)cc2)cc1 do in these assays?
NR2E3 ag-1: -5; PP5 primary: 0; NR2E3 ag-2: 1; PP1 inh: 25*; PP1 confirm: 1; PP5 counter: -1

What do the screens show for `COC(=O)C1=CO[C@@H](C)[C@H]2CN3CCc4c([nH]c5ccccc45)[C@@H]3C[C@H]12`?
NR2E3 ag-1: 9; PP5 primary: -1; NR2E3 ag-2: -1; PP1 inh: 1

Results for NS(=O)(=O)c1ccc(N/N=C/c2cn(-c3ccccc3)nc2-c2cccs2)c([N+](=O)[O-])c1 ?
NR2E3 ag-1: 1; PP5 primary: 1; NR2E3 ag-2: -1; PP1 inh: 26*; PP1 confirm: 26*; PP5 counter: 0

What do the screens show for `CCCCCC(=O)N1C[C@@H](O)[C@H](n2cc(-c3ccc(F)cc3)nn2)C[C@@H]1c1ccccc1`?
NR2E3 ag-1: 18

What do the screens show for `O=S(=O)(c1ccccc1)N1CCN(c2nnc(-c3ccccc3)c3ccccc23)CC1`?
NR2E3 ag-1: -6; PP5 primary: -1; NR2E3 ag-2: -3; PP1 inh: 1
